Data taken from ChEMBL document CHEMBL3588757, “Structure-based design, synthesis and biological testing of piperazine-linked bis-epipodophyllotoxin etoposide analogs” (Bioorg Med Chem, 2015).

Key:
Type in all cases: functional
[1] = system: NCI-H226; test: Cytotoxicity against human NCI-H226 cells by SRB assay
How it was run: (§1)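 NCI-60 panel screen; 5-dose testing giving GI50 per cell line, plus a single 10 µM one-dose test. Method details not given beyond the NCI screen.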

[2] = system: RPMI-8226; test: Cytotoxicity against human RPMI8226 cells assessed as cell growth at 0.5 uM by SRB assay; settings: read-out: Activity
[3] = system: NCI-H226; test: Cytotoxicity against human NCI-H226 cells assessed as cell growth at 0.005 uM by SRB assay; settings: read-out: Activity
[4] = system: MDA-MB-468; test: Cytotoxicity against human MDA-MB-468 cells assessed as cell growth at 0.005 uM by SRB assay; settings: read-out: Activity
[5] = system: UACC-257; test: Cytotoxicity against human UACC257 cells by SRB assay; how it was run: as §1
[6] = system: SK-MEL-28; test: Cytotoxicity against human SK-MEL-28 cells by SRB assay; how it was run: as §1
[7] = Cytotoxicity against human Hs578T cells assessed as cell growth at 5 uM by SRB assay; settings: Hs-578T, read-out: Activity
How it was run: (§2)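 Measured in the NCI-60 human tumour cell line panel using five-dose testing. Growth was recorded at each dose for each cell line, and a GI50 was derived for each line.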

[8] = system: HCC 2998; test: Cytotoxicity against human HCC2998 cells assessed as cell growth at 0.05 uM by SRB assay; settings: read-out: Activity; how it was run: as §2
[9] = system: TK-10; test: Cytotoxicity against human TK10 cells by SRB assay; how it was run: as §1
[10] = system: SF-268; test: Cytotoxicity against human SF268 cells assessed as cell growth at 0.5 uM by SRB assay; settings: read-out: Activity
[11] = system: SR; test: Cytotoxicity against human SR cells assessed as cell growth at 0.05 uM by SRB assay; settings: read-out: Activity
[12] = system: SK-MEL-2; test: Cytotoxicity against human SK-MEL-2 cells assessed as cell growth at 5 uM by SRB assay; settings: read-out: Activity
[13] = system: BT-549; test: Cytotoxicity against human BT549 cells assessed as cell growth at 50 uM by SRB assay; settings: read-out: Activity
[14] = system: OVCAR-5; test: Cytotoxicity against human OVCAR5 cells assessed as cell growth at 5 uM by SRB assay; settings: read-out: Activity
[15] = system: A549; test: Cytotoxicity against human A549/ATCC cells assessed as cell growth at 0.05 uM by SRB assay; settings: read-out: Activity
[16] = system: OVCAR-5; test: Cytotoxicity against human OVCAR5 cells assessed as cell growth at 0.05 uM by SRB assay; settings: read-out: Activity
[17] = system: HL-60(TB); test: Cytotoxicity against human HL-60(TB) cells assessed as cell growth at 0.05 uM by SRB assay; settings: read-out: Activity; how it was run: as §2
[18] = system: MOLT-4; test: Cytotoxicity against human MOLT4 cells assessed as cell growth at 0.005 uM by SRB assay; settings: read-out: Activity
[19] = system: HOP-92; test: Cytotoxicity against human HOP92 cells by SRB assay; how it was run: as §2
[20] = system: MOLT-4; test: Cytotoxicity against human MOLT4 cells assessed as cell growth at 0.05 uM by SRB assay; settings: read-out: Activity
[21] = system: NCI-H23; test: Cytotoxicity against human NCI-H23 cells assessed as cell growth at 0.5 uM by SRB assay; settings: read-out: Activity
[22] = system: OVCAR-8; test: Cytotoxicity against human OVCAR8 cells assessed as cell growth at 0.5 uM by SRB assay; settings: read-out: Activity
[23] = system: NCI-H460; test: Cytotoxicity against human NCI-H460 cells by SRB assay; how it was run: as §1
[24] = system: M14; test: Cytotoxicity against human M14 cells assessed as cell growth at 0.5 uM by SRB assay; settings: read-out: Activity
[25] = system: CCRF-CEM; test: Cytotoxicity against human CCRF-CEM cells assessed as cell growth at 0.005 uM by SRB assay; settings: read-out: Activity
[26] = system: UO-31; test: Cytotoxicity against human UO31 cells assessed as cell growth at 50 uM by SRB assay; settings: read-out: Activity
[27] = system: HOP-92; test: Cytotoxicity against human HOP92 cells assessed as cell growth at 5 uM by SRB assay; settings: read-out: Activity; how it was run: as §2
[28] = system: SF-539; test: Cytotoxicity against human SF539 cells assessed as cell growth at 5 uM by SRB assay; settings: read-out: Activity
[29] = system: HCC 2998; test: Cytotoxicity against human HCC2998 cells assessed as cell growth at 5 uM by SRB assay; settings: read-out: Activity; how it was run: as §2
[30] = system: NCI-H460; test: Cytotoxicity against human NCI-H460 cells assessed as cell growth at 5 uM by SRB assay; settings: read-out: Activity
[31] = system: HCC 2998; test: Cytotoxicity against human HCC2998 cells assessed as cell growth at 50 uM by SRB assay; settings: read-out: Activity; how it was run: as §2
[32] = system: SF-539; test: Cytotoxicity against human SF539 cells assessed as cell growth at 0.5 uM by SRB assay; settings: read-out: Activity
[33] = system: HL-60(TB); test: Cytotoxicity against human HL-60(TB) cells assessed as cell growth at 5 uM by SRB assay; settings: read-out: Activity; how it was run: as §2
[34] = system: SK-MEL-5; test: Cytotoxicity against human SK-MEL-5 cells assessed as cell growth at 0.05 uM by SRB assay; settings: read-out: Activity
[35] = system: SK-MEL-28; test: Cytotoxicity against human SK-MEL-28 cells assessed as cell growth at 0.005 uM by SRB assay; settings: read-out: Activity
[36] = system: MCF7; test: Cytotoxicity against human MCF7 cells assessed as cell growth at 0.05 uM by SRB assay; settings: read-out: Activity
[37] = system: NCI-H23; test: Cytotoxicity against human NCI-H23 cells assessed as cell growth at 0.05 uM by SRB assay; settings: read-out: Activity
[38] = system: DU-145; test: Cytotoxicity against human DU145 cells assessed as cell growth at 0.005 uM by SRB assay; settings: read-out: Activity
[39] = system: SK-OV-3; test: Cytotoxicity against human SKOV3 cells assessed as cell growth at 0.5 uM by SRB assay; settings: read-out: Activity
[40] = system: SF-295; test: Cytotoxicity against human SF295 cells assessed as cell growth at 50 uM by SRB assay; settings: read-out: Activity
[41] = system: M14; test: Cytotoxicity against human M14 cells assessed as cell growth at 50 uM by SRB assay; settings: read-out: Activity
[42] = system: NCI-H522; test: Cytotoxicity against human NCI-H522 cells assessed as cell growth at 5 uM by SRB assay; settings: read-out: Activity
[43] = system: LOX IMVI; test: Cytotoxicity against human LOXIMVI cells assessed as cell growth at 5 uM by SRB assay; settings: read-out: Activity
[44] = read-out: LC50 (the source's name)
[45] = read-out: pLC50 (the source's name) (converted)

For `COc1cc([C@@H]2c3cc4c(cc3[C@@H](NC(=O)CN3CCN(CCCCCCN5CCN(CC(=O)N[C@@H]6c7cc8c(cc7[C@@H](c7cc(OC)c(O)c(OC)c7)[C@H]7C(=O)OC[C@@H]76)OCO8)CC5)CC3)[C@H]3COC(=O)[C@H]23)OCO4)cc(OC)c1O`, the GI50 ([1]; read-out: GI50) was 5.42 µM, the CC50 [1, 44] was greater than 50 µM and the TGI ([1]; read-out: TGI) was 46.8 µM. For the same compound, the GI50 ([1]; read-out: pGI50 (converted)) was 5.37 µM, the CC50 [1, 45] was greater than 50.1 µM and the TGI ([1]; read-out: pTGI (converted)) was 46.8 µM. For the same compound, the growth at 0.5 µM [2] was 67%, the growth at 0.005 µM [3] was 92% and the growth at 0.005 µM [4] was 91%. For the same compound, the GI50 ([5]; read-out: GI50) was 18.9 µM, the CC50 [5, 44] was greater than 50 µM and the TGI ([5]; read-out: TGI) was greater than 50 µM. The GI50 ([5]; read-out: pGI50 (converted)) was 19.1 µM, the CC50 [5, 45] was greater than 50.1 µM and the TGI ([5]; read-out: pTGI (converted)) was greater than 50.1 µM. For the same compound, the GI50 ([6]; read-out: GI50) was 6.52 µM, the CC50 [6, 44] was greater than 50 µM and the TGI ([6]; read-out: TGI) was greater than 50 µM. It also gave a GI50 ([6]; read-out: pGI50 (converted)) of 6.46 µM, a CC50 [6, 45] greater than 50.1 µM and a TGI ([6]; read-out: pTGI (converted)) greater than 50.1 µM. For the same compound, the growth at 5 µM [7] was 64%, the growth at 0.05 µM [8] was 104% and the GI50 ([9]; read-out: GI50) was greater than 50 µM. It also gave a CC50 [9, 44] greater than 50 µM, a TGI ([9]; read-out: TGI) greater than 50 µM and a GI50 ([9]; read-out: pGI50 (converted)) greater than 50.1 µM. For the same compound, the CC50 [9, 45] was greater than 50.1 µM, the TGI ([9]; read-out: pTGI (converted)) was greater than 50.1 µM and the growth at 0.5 µM [10] was 74%. For the same compound, the growth at 0.05 µM [11] was 64%, the growth at 5 µM [12] was 86% and the growth at 50 µM [13] was -40%. For the same compound, the growth at 5 µM [14] was 58%, the growth at 0.05 µM [15] was 89% and the growth at 0.05 µM [16] was 89%. For the same compound, the growth at 0.05 µM [17] was 114%, the growth at 0.005 µM [18] was 108% and the GI50 ([19]; read-out: GI50) was 1.55 µM. It also gave a CC50 [19, 44] greater than 50 µM, a TGI ([19]; read-out: TGI) greater than 50 µM and a GI50 ([19]; read-out: pGI50 (converted)) of 1.55 µM. It also gave a CC50 [19, 45] greater than 50.1 µM, a TGI ([19]; read-out: pTGI (converted)) greater than 50.1 µM and a growth at 0.05 µM [20] of 105%. It also gave a growth at 0.5 µM [21] of 95%, a growth at 0.5 µM [22] of 111% and a GI50 ([23]; read-out: GI50) of 0.261 µM. For the same compound, the CC50 [23, 44] was greater than 50 µM, the TGI ([23]; read-out: TGI) was 9.45 µM and the GI50 ([23]; read-out: pGI50 (converted)) was 0.263 µM. The CC50 [23, 45] was greater than 50.1 µM, the TGI ([23]; read-out: pTGI (converted)) was 9.55 µM and the growth at 0.5 µM [24] was 79%. For the same compound, the growth at 0.005 µM [25] was 102%, the growth at 50 µM [26] was 64% and the growth at 5 µM [27] was 30%. It also gave a growth at 5 µM [28] of 12%, a growth at 5 µM [29] of 73% and a growth at 5 µM [30] of 11%. The growth at 50 µM [31] was -10%, the growth at 0.5 µM [32] was 71% and the growth at 5 µM [33] was 6%. The growth at 0.05 µM [34] was 93%, the growth at 0.005 µM [35] was 100% and the growth at 0.05 µM [36] was 77%. The growth at 0.05 µM [37] was 102%, the growth at 0.005 µM [38] was 102% and the growth at 0.5 µM [39] was 97%. It also gave a growth at 50 µM [40] of 1%, a growth at 50 µM [41] of -19% and a growth at 5 µM [42] of 51%. The growth at 5 µM [43] was 23%.
